Measurements: ChEMBL document CHEMBL3588757, “Structure-based design, synthesis and biological testing of piperazine-linked bis-epipodophyllotoxin etoposide analogs” (Bioorg Med Chem, 2015)

Columns and labels:
[1] = molecular target: DNA topoisomerase 2-alpha (Homo sapiens) (UniProt P11388); assay: Inhibition of full-length human recombinant topoisomerase 2-alpha mediated relaxation and cleavage of supercoiled pBR322 plasmid DNA to linear DNA by ethidium bromide staining based gel electrophoresis assay
Chain of DNA topoisomerase 2-alpha (Homo sapiens) (P11388 whole entry): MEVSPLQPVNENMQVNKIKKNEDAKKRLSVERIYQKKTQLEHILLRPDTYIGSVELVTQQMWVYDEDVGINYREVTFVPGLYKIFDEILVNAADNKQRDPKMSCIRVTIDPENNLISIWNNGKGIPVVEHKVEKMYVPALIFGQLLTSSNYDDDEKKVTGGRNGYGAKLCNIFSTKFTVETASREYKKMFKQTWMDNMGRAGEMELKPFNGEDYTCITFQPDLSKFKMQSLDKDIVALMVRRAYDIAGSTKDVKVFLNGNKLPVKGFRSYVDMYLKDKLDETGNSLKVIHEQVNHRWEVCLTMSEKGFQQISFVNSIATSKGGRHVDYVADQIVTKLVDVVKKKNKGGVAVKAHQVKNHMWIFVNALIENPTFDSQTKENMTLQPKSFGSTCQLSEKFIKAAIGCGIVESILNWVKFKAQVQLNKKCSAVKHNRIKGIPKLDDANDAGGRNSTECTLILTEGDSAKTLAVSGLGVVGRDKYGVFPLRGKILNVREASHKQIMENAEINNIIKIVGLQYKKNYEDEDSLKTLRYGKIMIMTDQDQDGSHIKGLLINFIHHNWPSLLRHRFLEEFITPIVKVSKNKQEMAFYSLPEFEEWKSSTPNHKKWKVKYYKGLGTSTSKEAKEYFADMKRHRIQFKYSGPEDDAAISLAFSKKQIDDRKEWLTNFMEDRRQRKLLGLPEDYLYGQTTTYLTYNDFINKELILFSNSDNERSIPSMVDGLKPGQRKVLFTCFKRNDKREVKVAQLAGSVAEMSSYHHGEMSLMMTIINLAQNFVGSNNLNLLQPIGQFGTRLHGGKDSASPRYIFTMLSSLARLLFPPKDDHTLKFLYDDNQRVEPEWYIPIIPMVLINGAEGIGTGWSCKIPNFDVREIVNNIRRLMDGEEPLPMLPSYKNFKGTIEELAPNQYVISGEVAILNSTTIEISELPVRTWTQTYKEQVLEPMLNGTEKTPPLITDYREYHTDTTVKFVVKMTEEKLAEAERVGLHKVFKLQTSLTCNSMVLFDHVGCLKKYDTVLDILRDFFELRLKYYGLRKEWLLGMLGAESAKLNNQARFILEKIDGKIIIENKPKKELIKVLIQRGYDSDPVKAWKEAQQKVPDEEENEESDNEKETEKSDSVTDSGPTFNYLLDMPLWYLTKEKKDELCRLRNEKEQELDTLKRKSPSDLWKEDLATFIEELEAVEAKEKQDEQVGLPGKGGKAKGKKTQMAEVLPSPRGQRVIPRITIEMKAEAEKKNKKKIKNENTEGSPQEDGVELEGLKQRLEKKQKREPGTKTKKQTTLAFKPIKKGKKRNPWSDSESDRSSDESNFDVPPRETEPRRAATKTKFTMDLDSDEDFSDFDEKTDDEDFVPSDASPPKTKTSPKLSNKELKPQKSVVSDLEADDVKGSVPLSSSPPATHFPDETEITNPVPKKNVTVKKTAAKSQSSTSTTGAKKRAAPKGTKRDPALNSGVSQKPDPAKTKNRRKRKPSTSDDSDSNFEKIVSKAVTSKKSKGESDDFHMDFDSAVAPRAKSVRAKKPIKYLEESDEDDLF
Procedure, shortened: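 Recombinant full-length human topoisomerase IIα with supercoiled pBR322 DNA at 37 °C. Components mixed on ice before drug addition. Complexes trapped with SDS; products run on ethidium bromide gels. Linear DNA identified against a HindIII-linearized marker; repeated on three days.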

[2] = test system: M14; assay: Cytotoxicity against human M14 cells assessed as cell growth at 50 uM by SRB assay; type: functional; conditions: read-out: Activity
[3] = test system: SK-MEL-2; assay: Cytotoxicity against human SK-MEL-2 cells assessed as cell growth at 50 uM by SRB assay; type: functional; conditions: read-out: Activity
[4] = test system: OVCAR-8; assay: Cytotoxicity against human OVCAR8 cells assessed as cell growth at 50 uM by SRB assay; type: functional; conditions: read-out: Activity
[5] = test system: ACHN; assay: Cytotoxicity against human ACHN cells assessed as cell growth at 50 uM by SRB assay; type: functional; conditions: read-out: Activity
[6] = test system: T47D; assay: Cytotoxicity against human T47D cells assessed as cell growth at 50 uM by SRB assay; type: functional; conditions: read-out: Activity
[7] = test system: SF-539; assay: Cytotoxicity against human SF539 cells by SRB assay; type: functional
Procedure, shortened: (§1)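 NCI-60 panel screen; 5-dose testing giving GI50 per cell line, plus a single 10 µM one-dose test. Method details not given beyond the NCI screen.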

[8] = test system: SNB-75; assay: Cytotoxicity against human SNB75 cells by SRB assay; type: functional; procedure, shortened: as §1
[9] = test system: 786-0; assay: Cytotoxicity against human 786-0 cells by SRB assay; type: functional
[10] = test system: SN12C; assay: Cytotoxicity against human SN12C cells by SRB assay; type: functional; procedure, shortened: as §1
[11] = test system: UO-31; assay: Cytotoxicity against human UO31 cells by SRB assay; type: functional; procedure, shortened: as §1
[12] = test system: COLO 205; assay: Cytotoxicity against human COLO205 cells assessed as cell growth at 0.005 uM by SRB assay; type: functional; conditions: read-out: Activity
[13] = test system: SK-MEL-5; assay: Cytotoxicity against human SK-MEL-5 cells assessed as cell growth at 0.005 uM by SRB assay; type: functional; conditions: read-out: Activity
[14] = test system: MDA-MB-231; assay: Cytotoxicity against human MDA-MB-231/ATCC cells assessed as cell growth at 0.005 uM by SRB assay; type: functional; conditions: read-out: Activity
[15] = test system: A549; assay: Cytotoxicity against human A549/ATCC cells assessed as cell growth at 0.05 uM by SRB assay; type: functional; conditions: read-out: Activity
[16] = test system: HCC 2998; assay: Cytotoxicity against human HCC2998 cells assessed as cell growth at 0.05 uM by SRB assay; type: functional; conditions: read-out: Activity
Procedure, shortened: (§2)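 Measured in the NCI-60 human tumour cell line panel using five-dose testing. Growth was recorded at each dose for each cell line, and a GI50 was derived for each line.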

[17] = test system: SF-295; assay: Cytotoxicity against human SF295 cells assessed as cell growth at 0.05 uM by SRB assay; type: functional; conditions: read-out: Activity
[18] = test system: U-251; assay: Cytotoxicity against human U251 cells assessed as cell growth at 0.05 uM by SRB assay; type: functional; conditions: read-out: Activity
[19] = test system: M14; assay: Cytotoxicity against human M14 cells assessed as cell growth at 0.05 uM by SRB assay; type: functional; conditions: read-out: Activity
[20] = test system: SK-MEL-28; assay: Cytotoxicity against human SK-MEL-28 cells assessed as cell growth at 0.05 uM by SRB assay; type: functional; conditions: read-out: Activity
[21] = test system: CAKI-1; assay: Cytotoxicity against human Caki1 cells assessed as cell growth at 0.05 uM by SRB assay; type: functional; conditions: read-out: Activity
[22] = test system: SN12C; assay: Cytotoxicity against human SN12C cells assessed as cell growth at 0.05 uM by SRB assay; type: functional; conditions: read-out: Activity
[23] = test system: PC-3; assay: Cytotoxicity against human PC3 cells assessed as cell growth at 0.05 uM by SRB assay; type: functional; conditions: read-out: Activity
[24] = test system: HL-60(TB); assay: Cytotoxicity against human HL-60(TB) cells assessed as cell growth at 0.5 uM by SRB assay; type: functional; conditions: read-out: Activity; procedure, shortened: as §2
[25] = test system: RPMI-8226; assay: Cytotoxicity against human RPMI8226 cells assessed as cell growth at 0.5 uM by SRB assay; type: functional; conditions: read-out: Activity
[26] = test system: SNB-75; assay: Cytotoxicity against human SNB75 cells assessed as cell growth at 0.5 uM by SRB assay; type: functional; conditions: read-out: Activity
[27] = test system: M14; assay: Cytotoxicity against human M14 cells assessed as cell growth at 0.5 uM by SRB assay; type: functional; conditions: read-out: Activity
[28] = test system: SK-MEL-28; assay: Cytotoxicity against human SK-MEL-28 cells assessed as cell growth at 0.5 uM by SRB assay; type: functional; conditions: read-out: Activity
[29] = test system: UACC-257; assay: Cytotoxicity against human UACC257 cells assessed as cell growth at 0.5 uM by SRB assay; type: functional; conditions: read-out: Activity
[30] = test system: 786-0; assay: Cytotoxicity against human 786-0 cells assessed as cell growth at 0.5 uM by SRB assay; type: functional; conditions: read-out: Activity
[31] = test system: RXF 393; assay: Cytotoxicity against human RXF393 cells assessed as cell growth at 0.5 uM by SRB assay; type: functional; conditions: read-out: Activity
[32] = test system: MDA-MB-231; assay: Cytotoxicity against human MDA-MB-231/ATCC cells assessed as cell growth at 0.5 uM by SRB assay; type: functional; conditions: read-out: Activity
[33] = test system: HOP-92; assay: Cytotoxicity against human HOP92 cells assessed as cell growth at 5 uM by SRB assay; type: functional; conditions: read-out: Activity; procedure, shortened: as §2
[34] = test system: NCI-H522; assay: Cytotoxicity against human NCI-H522 cells assessed as cell growth at 5 uM by SRB assay; type: functional; conditions: read-out: Activity
[35] = test system: SNB-75; assay: Cytotoxicity against human SNB75 cells assessed as cell growth at 5 uM by SRB assay; type: functional; conditions: read-out: Activity
[36] = test system: SK-MEL-28; assay: Cytotoxicity against human SK-MEL-28 cells assessed as cell growth at 5 uM by SRB assay; type: functional; conditions: read-out: Activity
[37] = test system: OVCAR-4; assay: Cytotoxicity against human OVCAR4 cells assessed as cell growth at 5 uM by SRB assay; type: functional; conditions: read-out: Activity
[38] = test system: SK-OV-3; assay: Cytotoxicity against human SKOV3 cells assessed as cell growth at 5 uM by SRB assay; type: functional; conditions: read-out: Activity
[39] = test system: ACHN; assay: Cytotoxicity against human ACHN cells assessed as cell growth at 5 uM by SRB assay; type: functional; conditions: read-out: Activity
[40] = test system: DU-145; assay: Cytotoxicity against human DU145 cells assessed as cell growth at 5 uM by SRB assay; type: functional; conditions: read-out: Activity; procedure, shortened: as §2
[41] = test system: HL-60(TB); assay: Cytotoxicity against human HL-60(TB) cells assessed as cell growth at 50 uM by SRB assay; type: functional; conditions: read-out: Activity; procedure, shortened: as §2
[42] = test system: HCC 2998; assay: Cytotoxicity against human HCC2998 cells assessed as cell growth at 50 uM by SRB assay; type: functional; conditions: read-out: Activity; procedure, shortened: as §2
[43] = read-out: LC50 (the source's name)
[44] = read-out: pLC50 (the source's name) (converted)

COc1cc([C@@H]2c3cc4c(cc3[C@@H](NC(=O)CN3CCN(CCCCCCCCCCN5CCN(CC(=O)N[C@@H]6c7cc8c(cc7[C@@H](c7cc(OC)c(O)c(OC)c7)[C@H]7C(=O)OC[C@@H]76)OCO8)CC5)CC3)[C@H]3COC(=O)[C@H]23)OCO4)cc(OC)c1O
Effect on topoisomerase 2-alpha DNA cleavage (qualitative) [1]: Dose-dependent effect | growth at 50 µM [2]: -49% | growth at 50 µM [3]: -59% | growth at 50 µM [4]: -19% | growth at 50 µM [5]: -87% | growth at 50 µM [6]: -40% | GI50 ([7]; read-out: GI50): 122 nM | TGI ([7]; read-out: TGI): 670 nM | GI50 ([7]; read-out: pGI50 (converted)): 123 nM | TGI ([7]; read-out: pTGI (converted)): 676 nM | GI50 ([8]; read-out: GI50): 228 nM | CC50 [8, 43]: > 50000 nM | TGI ([8]; read-out: TGI): 2750 nM | GI50 ([8]; read-out: pGI50 (converted)): 229 nM | CC50 [8, 44]: > 50100 nM | TGI ([8]; read-out: pTGI (converted)): 2750 nM | GI50 ([9]; read-out: GI50): 209 nM | CC50 [9, 43]: 18700 nM | TGI ([9]; read-out: TGI): 2340 nM | GI50 ([9]; read-out: pGI50 (converted)): 209 nM | CC50 [9, 44]: 18600 nM | TGI ([9]; read-out: pTGI (converted)): 2340 nM | GI50 ([10]; read-out: GI50): 185 nM | CC50 [10, 43]: > 50000 nM | TGI ([10]; read-out: TGI): 5820 nM | GI50 ([10]; read-out: pGI50 (converted)): 186 nM | CC50 [10, 44]: > 50100 nM | TGI ([10]; read-out: pTGI (converted)): 5890 nM | GI50 ([11]; read-out: GI50): 986 nM | CC50 [11, 43]: 13500 nM | TGI ([11]; read-out: TGI): 3610 nM | GI50 ([11]; read-out: pGI50 (converted)): 977 nM | CC50 [11, 44]: 13500 nM | TGI ([11]; read-out: pTGI (converted)): 3630 nM | growth at 0.005 µM [12]: 90% | growth at 0.005 µM [13]: 102% | growth at 0.005 µM [14]: 98% | growth at 0.05 µM [15]: 29% | growth at 0.05 µM [16]: 83% | growth at 0.05 µM [17]: 88% | growth at 0.05 µM [18]: 69% | growth at 0.05 µM [19]: 94% | growth at 0.05 µM [20]: 100% | growth at 0.05 µM [21]: 89% | growth at 0.05 µM [22]: 80% | growth at 0.05 µM [23]: 89% | growth at 0.5 µM [24]: 15% | growth at 0.5 µM [25]: -2% | growth at 0.5 µM [26]: 34% | growth at 0.5 µM [27]: 65% | growth at 0.5 µM [28]: 138% | growth at 0.5 µM [29]: 73% | growth at 0.5 µM [30]: 26% | growth at 0.5 µM [31]: 71% | growth at 0.5 µM [32]: 87% | growth at 5 µM [33]: -9% | growth at 5 µM [34]: -54% | growth at 5 µM [35]: -12% | growth at 5 µM [36]: 64% | growth at 5 µM [37]: -28% | growth at 5 µM [38]: 4% | growth at 5 µM [39]: -77% | growth at 5 µM [40]: -7% | growth at 50 µM [41]: -46% | growth at 50 µM [42]: -100%
